Test results reported in ChEMBL document CHEMBL3421580, “Discovery of autophagy inhibitors with antiproliferative activity in lung and pancreatic cancer cells” (ACS Med Chem Lett, 2015).
Calls of active or inactive are those of the source. The rule behind the calls is not given here.

Assays:
[1] = Antiproliferative activity against human H460 cells after 72 hrs by SRB method; format: functional, cell-based; details: NCI-H460, 72 h
Method in brief: (§1)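 SRB growth assay: cells exposed to compounds over a 100-fold concentration range for 72 h, then cell number quantified. IC50 calculated from the curves. Means of at least 3 experiments, each run in triplicate.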

[2] = Antiproliferative activity against human BxPC3 cells after 72 hrs by SRB method; format: functional, cell-based; details: BXPC-3, 72 h; method in brief: as §1
[3] = Antiproliferative activity against human HCC827 cells after 72 hrs by SRB method; format: functional, cell-based; details: HCC827, 72 h; method in brief: as §1
[4] = Ratio of hydroxychloroquine IC50 to compound IC50 for human H460 cells; format: functional
BXPC-3 = experiment: Ratio of hydroxychloroquine IC50 to compound IC50 for human BxPC3 cells; format: functional
[5] = Ratio of hydroxychloroquine IC50 to compound IC50 for human HCC827 cells; format: functional
MDA-MB-231 = experiment: Cytotoxicity against human MDA-MB-231 cells after 72 hrs by MTT assay; format: functional, cell-based; details: MDA-MB-231, 72 h, pooled result: one value given for 7 cell lines, strains, targets or settings
NCI-H460 [6] = experiment: Inhibition of autophagy in human H460 cells assessed as increase in punctate LC3 level at 10 uM by immunoblot analysis; format: functional, cell-based; details: TDE = time-dependent effect
Method in brief: (§2)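 H460 cells treated 24 h across a concentration series, or with 10 μM compound for varying times, or at 10 μM for 24 h. Cell extracts immunoblotted with anti-LC3 to separate LC3-I from autophagosome-bound LC3-II. Actin probed as loading control.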

NCI-H460 [7] = experiment: Inhibition of autophagy in human H460 cells assessed as increase in LC3-2 level at 10 uM after 24 hrs by immunoblot analysis
Homo sapiens = organism: Homo sapiens; experiment: Cmax in human at 1200 mg; format: ADME, organism-based; parameters: dose 1200 mg; details: in vivo
NCI-H460 [8] = experiment: Induction of apoptosis in human H460 cells at 25 to 75 uM after 24 hrs by annexin-V staining-based flow cytometry; format: functional, cell-based
Method in brief: (§3)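 Apoptosis in treated H460 cells was detected by binding of APC-conjugated annexin V to surface phosphatidylserine, measured by flow cytometry. Means ± SD of 3 experiments; p < 0.05 taken as significant.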

NCI-H460 [9] = experiment: Inhibition of autophagy in human H460 cells assessed as increase in punctate LC3 level after 24 hrs by immunoblot analysis; format: functional, cell-based; method in brief: as §2
NCI-H460 [10] = experiment: Inhibition of autophagy in human H460 cells assessed as increase in p62 level after 24 hrs by immunoblot analysis; format: functional, cell-based
Method in brief: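 H460 cells exposed 24 h to a concentration series. Extracts immunoblotted for p62, with actin as loading control.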

NCI-H3122 = experiment: Inhibition of autophagy in human NCI-H3122 cells assessed as increase in punctate LC3 expression at 25 to 50 uM after 6 hrs by fluorescence microscopic analysis; format: functional, cell-based
Method in brief: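 NCI-H3122 NSCLC cells transfected with a mCherry-EGFP-LC3B tandem reporter, then treated 6 h. Cells fixed and green, red and yellow fluorescent puncta examined by fluorescence microscopy.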

[11] = Inhibition of colony formation in human H460 cells at 6.5 to 100 uM treated for 24 hrs followed by incubation in drug free medium for 10 days by crystal violet staining-based assay relative to hydroxychloroquine; format: functional, NCI-H460
Method in brief: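 H460 cells exposed to drug for 24 h, after which medium was replaced with drug-free medium. Colonies grew for another 10 days and were stained with crystal violet.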

NCI-H460 [12] = experiment: Induction of apoptosis in human H460 cells after 24 hrs by annexin-V staining-based flow cytometry; format: functional, cell-based; method in brief: as §3
[13] = Cytotoxicity against human 1205 Lu cells after 72 hrs by MTT assay; format: functional, cell-based
[14] = Cytotoxicity against human LN229 cells after 72 hrs by MTT assay; format: functional, cell-based; details: LN-229, 72 h
[15] = Cytotoxicity against human C8161 cells after 72 hrs by MTT assay; format: functional, cell-based; details: C8161, 72 h
HT-29 = experiment: Cytotoxicity against human HT-29 cells after 72 hrs by MTT assay; format: functional, cell-based; details: HT-29, 72 h

Structure (SMILES)	IC50 [1] [µM]	IC50 [2] [µM]	IC50 [3] [µM]	Ratio IC50 [4]	Ratio IC50 (BXPC-3)	Ratio IC50 [5]	further results
CN(CCNCc1cn(-c2nc3ccccc3[nH]2)nn1)CCNc1ccnc2cc(Cl)ccc12	33	16	32	2.1	2.1	2.1	
CN(CCNCc1cn(Cc2ccc(Br)cc2)nn1)CCNc1ccnc2cc(Cl)ccc12	12	8.7	9.3	5.7	5.7	5.7	
C#CCNCCN(C)CCNc1ccnc2cc(Cl)ccc12	69		105				
CN(CCNCc1cn(-c2ccccc2Cl)nn1)CCNc1ccnc2cc(Cl)ccc12	20	11	12	4	4	4	
CN(CCNCc1cn(CCC(=O)Nc2ccccn2)nn1)CCNc1ccnc2cc(Cl)ccc12	> 200		> 200				
CCN(CC)CCNc1ccc(C)c2sc3ccccc3c(=O)c12 [LUCANTHONE]							IC50 (MDA-MB-231): 5.7 µM
CN(CCNCc1cn(-c2cccc(Cl)c2)nn1)CCNc1ccnc2cc(Cl)ccc12	17	12	9.4	4.7	4.7	4.7	
CCN(CCO)CCCC(C)Nc1ccnc2cc(Cl)ccc12 (stereo not given) [HYDROXYCHLOROQUINE]	74	33	65				inhibition (NCI-H460 [6]): tde; inhibition (NCI-H460 [7]): Active; Cmax (Homo sapiens): 7 µM; Activity (NCI-H460 [8]): Active; inhibition (NCI-H460 [9]): Dose-dependent effect; inhibition (NCI-H460 [10]): Dose-dependent effect; inhibition (NCI-H3122): Active
CN(CCNCc1cn(CCc2c[nH]c3ccccc23)nn1)CCNc1ccnc2cc(Cl)ccc12	12	7.6	8.5	6	6	6	
CN(CCNCc1cn(-c2ccc(F)cc2)nn1)CCNc1ccnc2cc(Cl)ccc12	34	12	19	2.8	2.8	2.8	
CN(CCNCc1cn(C(C)(C)C)nn1)CCNc1ccnc2cc(Cl)ccc12	79	39	56				
CN(CCNCc1cn(CCc2ccccc2)nn1)CCNc1ccnc2cc(Cl)ccc12	24	13	15	3.2	3.2	3.2	
CN(CCNc1ccnc2cc(Cl)ccc12)Cc1cn(-c2ccnc3cc(Cl)ccc23)nn1	29	16	18	2.7	2.7	2.7	
CN(CCNCc1cn(Cc2ccc(Cl)cc2)nn1)CCNc1ccnc2cc(Cl)ccc12	11	5.8	7.6	7	7	7	inhibition (NCI-H460 [6]): tde; inhibition (NCI-H460 [7]): Active; Ratio [11]: >10; Activity (NCI-H460 [8]): Active; inhibition (NCI-H460 [9]): Dose-dependent effect; inhibition (NCI-H460 [10]): Dose-dependent effect; inhibition (NCI-H3122): Active; Activity (NCI-H460 [12]): Dose-dependent effect
CN(CCNCc1cn(-c2ccc(Cl)cc2)nn1)CCNc1ccnc2cc(Cl)ccc12	14	9.1	9.5	5.2	5.2	5.2	
CN(CCNCc1cn(CCn2c(=O)[nH]c3ccccc3c2=O)nn1)CCNc1ccnc2cc(Cl)ccc12	147		> 200				
CN(CCNCc1cn(-c2ccccc2)nn1)CCNc1ccnc2cc(Cl)ccc12	25	10	26	2.9	2.9	2.9	
CN(CCNCc1cn(CC(=O)O)nn1)CCNc1ccnc2cc(Cl)ccc12	> 200		> 200				
CN(CCNCc1cn(-c2ccc(Br)cc2)nn1)CCNc1ccnc2cc(Cl)ccc12	15	7.9	11	5	5	5	
CCN(CC)CCCC(C)Nc1ccnc2cc(Cl)ccc12 (stereo not given) [CHLOROQUINE]	52	25	76	1.2	1.2	1.2	IC50 [13]: 3.6 µM; IC50 [14]: 3.6 µM; IC50 [15]: 3.6 µM; Activity (NCI-H460 [8]): Active; IC50 (HT-29): 3.6 µM
Clc1ccc2c(-n3cc(CNCc4cn(-c5ccnc6cc(Cl)ccc56)nn4)nn3)ccnc2c1	70	78	72				
CN(CCNCc1cn(Cc2nc3cc(Cl)ccc3[nH]2)nn1)CCNc1ccnc2cc(Cl)ccc12	59	44	65				
CN(CCNCc1cn(CC(=O)Nc2cccc3ccc(O)cc23)nn1)CCNc1ccnc2cc(Cl)ccc12	67		86				
CN(CCNCc1cn(Cc2ccccc2)nn1)CCNc1ccnc2cc(Cl)ccc12	32	9.7	16	3.1	3.1	3.1	
CN(CCNCc1cn(CCCO)nn1)CCNc1ccnc2cc(Cl)ccc12	> 200		> 200				
CN(CCNCc1cn(CCCn2nn[nH]c2=O)nn1)CCNc1ccnc2cc(Cl)ccc12	> 200		> 200				
CN(CCNCc1cn(-c2ccnc3cc(Cl)ccc23)nn1)CCNc1ccnc2cc(Cl)ccc12	16	8.8	18	3.9	3.9	3.9	
Clc1ccc2c(NCCNCc3cn(-c4ccnc5cc(Cl)ccc45)nn3)ccnc2c1	21	14	16	3.2	3.2	3.2	
CN(CCNCc1cn(Cc2nc3ccccc3[nH]2)nn1)CCNc1ccnc2cc(Cl)ccc12	120		164				
